Results from different studies.
Compare with care: the assays were run in different laboratories.
Target: Prostaglandin G/H synthase 1 (PTGS1, Ovis aries, UniProt P05979)
Observed: enzyme activity
Mode: inhibitor
One construct used (P05979 25-600): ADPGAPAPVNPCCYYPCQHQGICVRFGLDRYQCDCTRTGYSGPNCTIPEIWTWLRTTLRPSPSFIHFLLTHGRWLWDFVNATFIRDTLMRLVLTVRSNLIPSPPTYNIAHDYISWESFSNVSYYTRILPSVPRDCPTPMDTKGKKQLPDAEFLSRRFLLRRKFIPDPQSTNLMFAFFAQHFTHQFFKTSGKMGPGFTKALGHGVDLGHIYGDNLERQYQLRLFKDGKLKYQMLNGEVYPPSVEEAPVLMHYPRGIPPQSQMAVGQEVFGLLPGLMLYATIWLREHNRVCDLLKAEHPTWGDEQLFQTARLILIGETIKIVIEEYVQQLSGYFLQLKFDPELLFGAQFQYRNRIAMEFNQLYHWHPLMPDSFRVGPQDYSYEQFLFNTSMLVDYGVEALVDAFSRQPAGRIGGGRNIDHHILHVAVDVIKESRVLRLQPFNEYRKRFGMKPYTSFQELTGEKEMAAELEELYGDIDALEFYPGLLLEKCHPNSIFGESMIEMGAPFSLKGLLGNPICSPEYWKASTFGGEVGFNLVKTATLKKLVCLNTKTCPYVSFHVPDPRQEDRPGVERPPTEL

Compound	method	IC50 [µM]
COc1ccccc1-c1ccc(F)c(OC(F)(F)F)c1	absorbance	10.8
COc1ccc(-c2nn(-c3ccc(S(C)(=O)=O)cc3)cc2/C=N/N=c2\[nH]c(-c3ccc(Br)cc3)cs2)cc1		62.7
CS(=O)(=O)c1ccc(-c2nc3ccccn3c2Nc2ccc(Cl)cc2)cc1	fluorescence	34.3
CS(=O)(=O)c1ccc(-n2cc(/C=N/N=c3\[nH]c(-c4ccc(Br)cc4)cs3)c(-c3ccc(Br)cc3)n2)cc1		9.42
Cc1cccc2nc(-c3ccc(S(C)(=O)=O)cc3)c(Nc3ccc(Cl)cc3)n12	fluorescence	27.1
NS(=O)(=O)c1ccc(-c2ncccc2-c2nc3ccccc3s2)cc1	absorbance	> 100
Cc1cccc2nc(-c3ccc(S(C)(=O)=O)cc3)c(Nc3ccc(F)cc3)n12	fluorescence	40.2
CSc1ccc(/C=C2\C=C(CC(=O)NS(=O)(=O)C(F)(F)F)c3cc(F)ccc32)cc1		0.7 to 1
CS(=O)(=O)c1ccc(-c2ncc(Cl)cc2-c2nc3ccccc3s2)cc1	absorbance	> 100
CS(=O)(=O)c1ccc(-n2cc(C=N/N=c3\[nH]c(-c4ccc(Br)cc4)cs3)c(-c3ccc([N+](=O)[O-])cc3)n2)cc1		68.2
Cc1ccn2c(Nc3ccc(F)cc3)c(-c3ccc(S(C)(=O)=O)cc3)nc2c1	fluorescence	33.6
COc1ccccc1-c1ccc(F)c(C(F)(F)F)c1	absorbance	9.99
Cc1ccc(-c2nc3ccccc3s2)c(-c2ccc(S(C)(=O)=O)cc2)c1	absorbance	> 100
COc1ccc(Nc2c(-c3ccc(S(C)(=O)=O)cc3)nc3cc(C)ccn23)cc1	fluorescence	29.7
O=C(O)CC1=C/C(=C\c2cccc(-c3ccc(F)cc3)n2)c2ccc(F)cc21		9.3
CC(C(=O)O)c1cccc(C(=O)c2ccccc2)c1 (stereo not drawn)		0.05
CS(=O)(=O)c1ccc(-n2cc(/C=N/N=c3\[nH]c(-c4ccc([N+](=O)[O-])cc4)cs3)c(-c3ccc([N+](=O)[O-])cc3)n2)cc1		38.5
Fc1ccc(-c2ccccc2F)cc1OC(F)(F)F	absorbance	11
C[C@@H]1O[C@@H](OC[C@H]2O[C@@H](Oc3c(-c4ccc(O)cc4)oc4cc(O)cc(O)c4c3=O)[C@H](O[C@@H]3O[C@H](CO)[C@@H](O)[C@H](O)[C@H]3O)[C@@H](O)[C@@H]2O)[C@H](O)[C@H](O)[C@H]1O	absorbance	12.9
CC(C)Cc1ccc(-c2nn(-c3ccc(S(C)(=O)=O)cc3)cc2/C=N/N=c2\[nH]c(-c3ccc([N+](=O)[O-])cc3)cs2)cc1		34.4
COc1ccc(Nc2c(-c3ccc(S(C)(=O)=O)cc3)nc3c(C)cccn23)cc1	fluorescence	30
CSc1ccc(/C=C2\C=C(CC(=O)NS(=O)(=O)c3ccc(Cl)s3)c3cc(F)ccc32)cc1		2
Cc1cccn2c(Nc3ccc(F)cc3)c(-c3ccc(S(C)(=O)=O)cc3)nc12	fluorescence	31.5
COc1ccccc1-c1cccc([N+](=O)[O-])c1F	absorbance	9.34
